The record followed here is ChEMBL document CHEMBL1145729, “MMPs inhibitors: new succinylhydroxamates with selective inhibition of MMP-2 over MMP-3” (Bioorg Med Chem Lett, 2003).

Experiment [1] deals with T1, Stromelysin-1 (Homo sapiens, UniProt P08254). Nature of the experiment: Inhibition of human matrix metalloprotease-3. In outline:
(§1)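 Fluorogenic peptide cleavage assay with substrate Mca-Pro-Leu-Gly-Leu-Dpa-Ala-Arg-NH2. The enzyme was truncated recombinant MMP-3 lacking the PEX and pro domains, used instead of activated pro-MMP-3 because activation of the proenzyme was not reproducible.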

In experiment [2] the target is T2, 72 kDa type IV collagenase (Homo sapiens, UniProt P08253). Nature of the experiment: Inhibition of human matrix metalloprotease-2.
T2 sequence (P08253 whole entry): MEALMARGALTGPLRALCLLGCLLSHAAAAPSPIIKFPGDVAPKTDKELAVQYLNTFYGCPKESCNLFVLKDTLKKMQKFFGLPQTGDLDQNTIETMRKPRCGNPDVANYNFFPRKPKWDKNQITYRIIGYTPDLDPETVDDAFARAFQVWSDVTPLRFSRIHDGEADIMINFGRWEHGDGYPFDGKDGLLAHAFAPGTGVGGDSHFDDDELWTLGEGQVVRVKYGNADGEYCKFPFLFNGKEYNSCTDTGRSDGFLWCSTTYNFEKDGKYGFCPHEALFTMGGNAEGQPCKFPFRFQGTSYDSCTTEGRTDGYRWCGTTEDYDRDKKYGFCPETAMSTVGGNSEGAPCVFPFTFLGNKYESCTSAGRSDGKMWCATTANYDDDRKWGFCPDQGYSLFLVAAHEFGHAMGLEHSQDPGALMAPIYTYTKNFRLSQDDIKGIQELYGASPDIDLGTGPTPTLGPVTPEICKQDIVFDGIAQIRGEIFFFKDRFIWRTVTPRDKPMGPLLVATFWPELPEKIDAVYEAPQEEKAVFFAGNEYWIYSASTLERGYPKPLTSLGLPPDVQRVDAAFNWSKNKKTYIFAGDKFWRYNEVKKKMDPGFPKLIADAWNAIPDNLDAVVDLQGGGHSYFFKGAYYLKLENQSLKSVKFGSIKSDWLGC
Experiment [3] deals with T1, Stromelysin-1. Nature of the experiment: Inhibition of human matrix metalloprotease-3 (inactive). In outline: as §1
Experiment [4] concerns the target T2, 72 kDa type IV collagenase. Put plainly: Inhibition of human matrix metalloprotease-2 (inactive). An outline of the steps: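 Fluorogenic peptide cleavage assay with substrate Mca-Pro-Leu-Gly-Leu-Dpa-Ala-Arg-NH2. The enzyme was recombinant pro-MMP-2 activated with APMA.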
For experiment [5], the target named is Matrix metalloproteinase (2 and 3) (Homo sapiens) (UniProt P08254+P08253). Nature of the experiment: Selectivity ratio for Matrix metalloprotease-2 over Matrix metalloprotease-3 (IC50). It is filed as protein assay.
Sequence of Matrix metalloproteinase (2 and 3) (Homo sapiens) (P08253 whole entry, looked up): as the sequence (P08253 whole entry) above
Sequence of Matrix metalloproteinase (2 and 3) (Homo sapiens) (P08254 whole entry, looked up): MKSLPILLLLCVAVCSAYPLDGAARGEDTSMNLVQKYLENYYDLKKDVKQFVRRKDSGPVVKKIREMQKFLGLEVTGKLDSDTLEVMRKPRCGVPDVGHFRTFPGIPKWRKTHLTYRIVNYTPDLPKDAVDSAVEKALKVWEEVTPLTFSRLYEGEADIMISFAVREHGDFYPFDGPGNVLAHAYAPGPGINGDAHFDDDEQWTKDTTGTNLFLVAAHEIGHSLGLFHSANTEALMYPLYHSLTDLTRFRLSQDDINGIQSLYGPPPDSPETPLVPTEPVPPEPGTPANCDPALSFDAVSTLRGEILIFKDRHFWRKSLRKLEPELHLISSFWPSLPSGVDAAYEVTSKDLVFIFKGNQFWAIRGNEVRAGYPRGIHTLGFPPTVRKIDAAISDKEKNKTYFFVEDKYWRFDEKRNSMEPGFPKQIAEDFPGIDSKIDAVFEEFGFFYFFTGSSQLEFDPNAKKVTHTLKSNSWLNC

Where “and” joins values, the source holds several entries; their conditions need not be identical. Equal entries are not always repeated.

T1 sequence (P08254 whole entry, the tested form may be a part): as the sequence (P08254 whole entry, looked up) above

On to `CNC(=O)[C@H](Cc1c[nH]c2ccccc12)NC(=O)/C(=C/C(C)C)CC(=O)NO` [listing 1 of 3 here], for which the half-inhibitory concentration (IC50) against Stromelysin-1 [1] amounted to 910 nM; in experiment [2], 19.6 nM.
For `CNC(=O)[C@H](Cc1c[nH]c2ccccc12)NC(=O)/C(=C/C(C)C)CC(=O)NO` [listing 2 of 3 here] the same measures were 179 nM and 1.3 nM.
For the compound `CNC(=O)[C@H](Cc1c[nH]c2ccccc12)NC(=O)/C(=C/C(C)C)CC(=O)OC`, the IC50 entry (against Stromelysin-1 [3]; in experiment [4]) was “Not Active” throughout.
Take `CNC(=O)[C@H](Cc1c[nH]c2ccccc12)NC(=O)/C(=C/C(C)C)CC(=O)NO` [listing 3 of 3 here]: the Selectivity in experiment [5] was 138 and 46.
As for `CCOC(=O)[C@H](Cc1c[nH]c2ccccc12)NC(=O)/C(=C/C(C)C)CC(=O)NO`, the Selectivity in experiment [5] is 392. The half-inhibitory concentration (IC50) at Stromelysin-1 [1] is 2340 nM; in experiment [2] it was 5.97 nM.
For `CNC(=O)C(Cc1c(CCN(C)C)[nH]c2ccccc12)NC(=O)/C(=C/C(C)C)CC(=O)NO` (centres undefined) the same measures were 116, 665 nM and 5.73 nM.
`CNC(=O)[C@H](Cc1c[nH]c2ccccc12)NC(=O)[C@@H](CC(=O)NO)CC(C)C` [ILOMASTAT] yielded an IC50 against Stromelysin-1 [1] of 0.191 nM.

One may read the IC50 as the concentration that inhibits the measured activity by half. Lower therefore signals higher potency.
